Measured values gathered from unrelated publications.
Protocols differ between the studies behind these lines.
Target: Mitogen-activated protein kinase 9 (MAPK9, Homo sapiens, UniProt P45984)

SMILES | test | setting | remaining binding
COc1cnc(Nc2cccc(S(N)(=O)=O)c2)nc1N1CCN(c2ccccc2)CC1 | binding, competition with immobilised ligand | 1 µM | 72%
CN(C)c1ncc(F)c(-c2cnn3ncccc23)n1 | binding | 1 µM | 82%
O=C(c1ccc(Nc2ncc(Cl)c(-c3ccc(Cl)s3)n2)cc1)N1CCC(N2CCCC2)CC1 | binding, competition with immobilised ligand | 1 µM | 1.1%
CN(c1nccc(-c2cnn3ncccc23)n1)C1CC1 | binding | 1 µM | 100%
NS(=O)(=O)c1cc(NC(=O)C2(c3ccccc3Cl)CC2)ccc1Oc1cccc(Cl)c1 | cell-free assay, competition with immobilised ligand | 1 µM | 100%
CCN1CCN(Cc2ccc(C(=O)Nc3ccc(C)c(Oc4ccc5c(c4)CC(=O)N5)c3)cc2C(F)(F)F)CC1 | binding, competition with immobilised ligand | 1 µM | 29%
O=C(c1ccc(Nc2nccc(-c3cc4ccccc4s3)n2)cc1)N1CCC(N2CCCC2)CC1 | binding, competition with immobilised ligand | 1 µM | 33%
CC(C)(C)c1ccc(-c2nc(CBr)nn2-c2cccc(O)c2)cc1 | cell-free assay, competition with immobilised ligand | 10 µM | 46%
CC1=C(C#N)C(c2ccc3c(c2)c(NC(=O)c2ccccc2C)nn3C)C(C#N)=C(C)N1 | cell-free assay, competition with immobilised ligand | 1 µM | 73%
C[C@@H]1CCN(c2nccc(-c3cnn4ncccc34)n2)C1 | binding | 1 µM | 64%
COc1cccc(CNC(=O)c2nc3scc(COCc4ccc(C(=O)O)cc4)c3c(=O)[nH]2)c1 | cell-free assay, competition with immobilised ligand | 1 µM | 97.1%
Cc1cnc(Nc2ccc(C(=O)N3CCC(N4CCCC4)CC3)cc2)nc1-c1cc2ccccc2s1 | binding, competition with immobilised ligand | 1 µM | 14%
C[C@@H]1CN(c2ccc3ncc(-c4ccc5[nH]nc(C6CC6)c5c4)n3n2)C[C@H](C)O1 | binding, competition with immobilised ligand | 50 nM | 80%
CCC(=O)N[C@H]1CC[C@@H](C(=O)N(C)c2ccc(-c3nc4ccccc4o3)cc2)C1 | cell-free assay, competition with immobilised ligand | 1 µM | 79%
N[C@@H]1CCN(c2nccc(-c3cnn4ncccc34)n2)C1 | binding | 1 µM | 100%
COc1cnc(Nc2cccc(S(N)(=O)=O)c2)nc1N1CCN(c2ccccc2)C(=O)C1 | binding, competition with immobilised ligand | 1 µM | 69%
CC1CCCN1c1nccc(-c2cnn3ncccc23)n1 (stereo not drawn) | binding | 1 µM | 100%
O=C(NCCCC1CCCCC1)c1ccc(CNC(=O)c2cnn(-c3ccccc3)c2C(F)(F)F)cc1 | cell-free assay, competition with immobilised ligand | 0.1 µM | 85%
c1cncc(-c2cccc(Nc3nccc(NC4CCCCC4)n3)c2)c1 | binding, competition with immobilised ligand | 10 µM | 74%
COc1ncc2cc3ccccc3nc2c1C#N | cell-free assay, competition with immobilised ligand | 5 µM | 100%
C[C@H](c1ccc(F)cc1)N(Cc1cccc(C(=O)O)c1)C(=O)c1cnc2ccccc2c1 | cell-free assay, competition with immobilised ligand | 1 µM | 81%
CN(C)c1nccc(-c2cnc3ncccn23)n1 | binding | 1 µM | 60%
CCS(=O)(=O)c1cc2cc(C[C@@](O)(CC(C)(C)c3ccc(F)cc3C(N)=O)C(F)(F)F)[nH]c2cn1 | cell-free assay, competition with immobilised ligand | 1 µM | 84%
O=C(NCC1CCOCC1)c1n[nH]cc1NC(=O)c1c(F)cccc1F | binding, competition with immobilised ligand | 1 µM | 57%
